Ratio, ED50 and Activity data for 19 compounds are collected here from ChEMBL document CHEMBL3272234, “Analgesic agents. 3. New bridged aminotetralins” (1976).

A word on the ED50: it is the dose at which the effect has come halfway, by size or by number of responders.

The species entered for assay [1] is Rattus norvegicus. Briefly: Analgesic activity in Charles River rat by tail flick test relative to morphine. In kind it is functional. In short, it runs like this:
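Rats (groups of six or ten) dosed ip in aqueous solution or Tween-80 suspension, with doses as mg base/kg. Potency expressed relative to morphine, which was taken as unity. Some estimates were based on two doses.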

Assay [2] has as its system Rattus norvegicus. Put plainly: Analgesic activity in po dosed Charles River rat by tail flick test. In kind it is functional. In short, it runs like this:
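Oral dosing of rats, with doses calculated as mg base/kg. Read-out recorded as the number of rats showing analgesia over the number tested.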

Assay [3] has as its system Rattus norvegicus. Briefly: Analgesic activity in ip dosed Charles River rat by tail flick test. The assay is classed as functional. In outline: (§1)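 Dosed intraperitoneally as aqueous solutions or Tween-80 suspensions to groups of six or ten rats. Doses expressed as mg base/kg. Read-out recorded as the number of rats showing analgesia over the number tested at each dose.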

The test system of assay [4] is Rattus norvegicus. Briefly: Analgesic activity in Charles River rat at 50 mg/kg, ip by tail flick test. In kind it is functional, organism-based. On the set-up: dose 50 mg/kg. In short, it runs like this: as §1
For orientation: Hot-plate and tail-flick tests time the reaction to a heat stimulus.

The subject of assay [5] is Rattus norvegicus. Briefly: Analgesic activity in Charles River rat at 25 mg/kg, ip by tail flick test. The assay is classed as functional, organism-based. Also noted: dose 25 mg/kg. In short, it runs like this: as §1

SMILES strings stand for the structures. Activity calls are given as the source filed them. The calls are words filed in the database; no cut-off is given here.

Regarding `COc1ccc2c(c1)[C@@]1(C)CCCCCC(C2)[C@@H]1[N+](C)(C)[O-].Cl`, in assay [1], the Ratio came to 0.44. The ED50 in assay [2] amounted to 16.5 mg/kg; in assay [3], 10 mg/kg.
Consider `Br.C[C@@]12Cc3ccccc3CCC(Cc3ccc(O)cc31)C2N` (some centres undefined), for which it took a dose of 25 mg/kg to reach the 50% effect level in assay [3] (ED50).
For the compound `CC[C@@]12CC=CCC(Cc3ccc(O)cc31)[C@@H]2N`, in assay [1], the Ratio worked out at 2.53. The results for the ED50 in assay [2] and in assay [3] were 6.25 mg/kg and 1.75 mg/kg, respectively.
Regarding `CC[C@@]12Cc3ccccc3CC(Cc3ccc(OC)cc31)C2N.Cl` (some centres undefined), in assay [3], the ED50 was 50 mg/kg.
As for `Br.C[C@@]12Cc3ccccc3CC(Cc3ccc(O)cc31)C2N` (some centres undefined), the Ratio in assay [1] is 0.35. The compound further came in with an ED50 in assay [3] of 12.5 mg/kg.
`CCC(=O)O[C@](Cc1ccccc1)(c1ccccc1)[C@H](C)CN(C)C` [PROPOXYPHENE] came in with an ED50 in assay [3] of 10.4 mg/kg.
Same read-out and setting: to `CC[C@@]12CC=CCC(Cc3ccc(OC)cc31)[C@@H]2NC.I` belongs 25 mg/kg.
Regarding `COc1ccc2c(c1)[C@@]1(C)Cc3ccccc3CC(C2)C1N.Cl` (some centres undefined), the Ratio in assay [1] was found to be 0.31. The ED50 in assay [3] was found to be 14.5 mg/kg.
In the case of `COc1ccc2c(c1)[C@@]1(C)CC=CCC(C2)[C@@H]1N(C)C.Cl`, in assay [4], the result was inactive. The compound also yielded an ED50 in assay [3] of 50 mg/kg.
`COc1ccc2c(c1)[C@@]1(C)CCCCCC(C2)[C@@H]1N.Cl`: the Ratio in assay [1] was found to be 0.44. This compound also registered an ED50 in assay [3] of 10 mg/kg.
On to `CC[C@@]12CC=CCC(Cc3ccc(OC)cc31)[C@@H]2N.Cl`, for which the Ratio in assay [1] was found to be 1.05. Moreover, the ED50 in assay [2] was 6.25 mg/kg; in assay [3], 4.2 mg/kg.
The corresponding values for `CC(=O)Oc1ccc2c(c1)[C@@]1(C)CCCCC(C2)[C@@H]1N.Cl` are 0.44, 40 mg/kg and 10 mg/kg.
In the case of `CN1CC[C@]23c4c5ccc(O)c4O[C@H]2[C@@H](O)C=C[C@H]3[C@H]1C5` [MORPHINE], the Ratio in assay [1] is 1.
As for `C[C@@]12CC=CCC(Cc3ccc(O)cc31)[C@@H]2N.Cl`, the Ratio in assay [1] is given as 1.26. This compound also displayed a median effective dose (ED50) in assay [3] of 6.25 mg/kg.
With `CC[C@@]12CC=CCC(Cc3ccc(OC)cc31)[C@@H]2N(C)C.Cl`, the outcome in assay [4] was inactive. In assay [3], this compound returned an ED50 of 50 mg/kg.
As to `COc1ccc2c(c1)[C@@]1(C)CC=CCC(C2)[C@@H]1N.Cl`, in assay [1], the Ratio was 0.27. The median effective dose (ED50) turned out to be 6.25 mg/kg in assay [2] and 16.5 mg/kg in assay [3].
Regarding `COc1ccc2c(c1)[C@@]1(C)Cc3ccccc3CCC(C2)C1N.O=C(O)/C=C/C(=O)O` (some centres undefined), in assay [5], the result was inactive. The median effective dose (ED50) in assay [3] was 25 mg/kg.
Consider `C[C@@]12CCCCC(Cc3ccc(OC(=O)C4CC4)cc31)[C@@H]2N.Cl`, for which the Ratio in assay [1] turned out to be 0.81. Further, the ED50 in assay [2] stood at 16.5 mg/kg; in assay [3], 5.5 mg/kg.
Take `Br.C[C@@]12CCCCC(Cc3ccc(O)cc31)[C@@H]2N`: in assay [1], the Ratio is 0.6. In addition, the ED50 in assay [3] came out at 7.4 mg/kg.
